Results from ChEMBL document CHEMBL1124406 (J Med Chem, 1989).

Assays:
Dihydrofolate reductase = biological target: T1, Dihydrofolate reductase (Homo sapiens, UniProt P00374); experiment: Compound was tested for its inhibitory activity against dihydrofolate reductase (DHFR), isolated from MTX-resistant WI-L2 cells; type: cell-based
T1 sequence (P00374 whole entry): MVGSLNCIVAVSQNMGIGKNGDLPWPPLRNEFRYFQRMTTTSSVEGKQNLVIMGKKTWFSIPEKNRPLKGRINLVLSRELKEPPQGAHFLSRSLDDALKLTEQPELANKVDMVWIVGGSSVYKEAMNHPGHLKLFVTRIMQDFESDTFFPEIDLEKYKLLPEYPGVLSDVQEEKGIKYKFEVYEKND

Mus musculus [1] = species on record: Mus musculus; experiment: Ratio of Vmax and Km relative to AMT
How it was run: (§1)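 FPGS was partially purified from mouse liver, and the compounds were run as substrates. Km, Vmax and Vmax/Km came from the kinetic data. Vmax and Vmax/Km are expressed relative to aminopterin run in the same experiment. Each compound was tested in 2–3 experiments on different days.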

Mus musculus [2] = species on record: Mus musculus; experiment: Vmax of compound was derived from purified Folyl-polyglutamate synthase from mouse liver; how it was run: as §1
L1210 [3] = experiment: Compound was measured for growth inhibition of L1210 cells in standard medium; type: functional, cell-based; details: Mus musculus
L1210 [4] = experiment: Compound was measured for growth inhibition of L1210 cells in the presence of hypoxanthine; type: functional, cell-based; details: Mus musculus
How it was run: (§2)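 Reversal test of an antifolate effect on L1210 cell growth in culture. The drug is given alongside one of three supplements: thymidine alone at 10 μM, hypoxanthine alone at 100 μM, or thymidine 10 μM plus hypoxanthine 100 μM together.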

L1210 [5] = experiment: Compound was measured for growth inhibition of L1210 cells in the presence of thymidine; type: functional, cell-based; details: Mus musculus; how it was run: as §2
L1210 [6] = experiment: Compound was measured for growth inhibition of L1210 cells in the presence of thymidine plus hypoxanthine; type: functional, cell-based; details: Mus musculus; how it was run: as §2
L1210 [7] = experiment: Inhibition of cell growth against L1210 murine leukemia cells; type: functional, cell-based; details: Mus musculus
[8] = Inhibition of cell growth against WI-L2 cells; type: functional, cell-based; details: Homo sapiens, WIL2
Mus musculus [9] = species on record: Mus musculus; experiment: Kinetic constant of compound was derived from purified Folyl-polyglutamate synthase from mouse liver; how it was run: as §1

| SMILES | IC50 (Dihydrofolate reductase) | Ratio (Mus musculus [1]) | Vmax (Mus musculus [2]) | IC50 (L1210 [3]) | IC50 (L1210 [4]) | IC50 (L1210 [5]) | IC50 (L1210 [6]) | IC50 (L1210 [7]) | IC50 [8] | Km (Mus musculus [9]) |
| --- | --- | --- | --- | --- | --- | --- | --- | --- | --- | --- |
| Cc1nc(N)c2nc(CNc3ccc(C(=O)NC(CCC(=O)O)C(=O)O)cc3)cnc2n1 (centres undefined) | > 50000 nM | 0.6 | 0.77 | 42 nM | 160 nM | 130 nM | > 100000 nM | 42 nM | 28 nM | 31.7 µM |
| Nc1ncnc2ncc(CNc3ccc(C(=O)NC(CCC(=O)O)C(=O)O)cc3)nc12 (centres undefined) |  | 0.74 | 0.87 | 82 nM | 260 nM | 160 nM | > 100000 nM | 82 nM | 81 nM | 26.4 µM |
| Nc1nc(N)c2nc(CNc3ccc(C(=O)N[C@@H](CCC(=O)O)C(=O)O)cc3)cnc2n1 |  | 1 | 1 |  |  |  |  |  |  | 22.8 µM |
| CN(Cc1cnc2nc(N)nc(N)c2n1)c1ccc(C(=O)N[C@@H](CCC(=O)O)C(=O)O)cc1 [METHOTREXATE] |  |  |  |  |  |  |  | 9 nM | 13 nM |  |
